SMILES strings stand for the structures.

In one assay the test system is MDA-MB-231. Description: Antiproliferative activity against human MDA-MB-231 cells after 72 hrs by MTT assay. The format is functional, cell-based. Conditions: MDA-MB-231, 72 h. In outline: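 MDA-MB-231 cells grown in DMEM with 10% FBS and penicillin/streptomycin at 37 °C under 5% CO2. Seeded at 5×10^3 cells/well for 24 h, then exposed to compound across a concentration range for 72 h. MTT (5 mg/mL in PBS) added for 5 h, formazan dissolved in DMSO, absorbance read at 570 nm. Three repeats.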

The subject of the next assay is HepG2. Description: Antiproliferative activity against human HepG2 cells after 72 hrs by MTT assay. Type of assay: functional, cell-based. Conditions: HepG2, 72 h. An outline of the steps:
(§1)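 A549, HeLa, HepG2 and normal liver L02 cells kept in DMEM with 10% FBS at 37 °C under 5% CO2. Plated at 5×10^3 cells/well for 24 h, then treated with graded concentrations for 72 h. Viability measured by MTT reduction (5 h), formazan dissolved in DMSO and read at 570 nm. Three repeats.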

In a further assay the test system is HeLa. Description: Antiproliferative activity against human HeLa cells after 72 hrs by MTT assay. The format is functional, cell-based. In outline:
as §1

The next assay relates to A549. Description: Antiproliferative activity against human A549 cells after 72 hrs by MTT assay. Type of assay: functional, cell-based. Conditions: A549, 72 h. An outline of the steps: as §1
Background: Tetrazolium dyes change colour on reduction, which living cells bring about.

For another assay, the system named is L02. In words: Antiproliferative activity against human L02 cells after 72 hrs by MTT assay. The format is cell-based. Conditions: L02, 72 h. In outline:
as §1

One may read the IC50 as the point on the concentration scale where inhibition reaches its midpoint. Read a high IC50 as a need for much substance. Turning to `Cc1coc2c3ccc4c(c3c3[nH]c(-c5cccc(O)c5)nc3c12)CCCC4(C)C`, the IC50 with MDA-MB-231 came out at 25.5 µM; in the assay with HepG2 it was 37.1 µM; in the assay on HeLa, 52.6 µM; with A549, 18.4 µM; in the assay on L02, 32.9 µM.

For `Cc1coc2c3ccc4c(c3c3[nH]c(-c5ccccc5O)nc3c12)CCCC4(C)C`, the IC50 was 20.2 µM in the assay with MDA-MB-231; 26.3 µM with HepG2; 84.3 µM with HeLa; 4.9 µM in the assay on A549; 51.9 µM in the assay on L02.

As to `Cc1coc2c3ccc4c(c3c3[nH]c(-c5ccccc5[N+](=O)[O-])nc3c12)CCCC4(C)C`, the IC50 in the assay with MDA-MB-231 was 23.6 µM; in the assay with HepG2, 24.8 µM; in the assay with HeLa, 115 µM; in the assay with A549 it was 203 µM; in the assay on L02, over 300 µM.

Take `Cc1coc2c1C(=O)C(=O)c1c-2ccc2c1CCCC2(C)C` [TANSHINONE IIA]: the IC50 in the assay on MDA-MB-231 was determined as 116 µM; in the assay on HepG2, 65.7 µM; in the assay on HeLa, 193 µM; in the assay on A549, 53.2 µM; in the assay with L02, 78.5 µM.

Take `Cc1coc2c3ccc4c(c3c3[nH]c(-c5cccc(C(F)(F)F)c5)nc3c12)CCCC4(C)C`: the IC50 in the assay with MDA-MB-231 is 52.7 µM; in the assay on HepG2 it was 43.8 µM; in the assay on HeLa it was 68.8 µM; with A549 it was 31.4 µM; in the assay on L02, 54.5 µM.

Regarding `COc1ccccc1-c1nc2c([nH]1)c1c3c(ccc1c1occ(C)c21)C(C)(C)CCC3`, the IC50 in the assay on MDA-MB-231 is 110 µM; with HepG2, 126 µM; with HeLa, over 300 µM; in the assay on A549 it was 45.9 µM; in the assay with L02, 86.8 µM.

In the case of `Cc1coc2c3ccc4c(c3c3[nH]c(-c5ccc(C(F)(F)F)cc5)nc3c12)CCCC4(C)C`, the IC50 was determined as 44.3 µM with MDA-MB-231; 25.2 µM in the assay with HepG2; 65.3 µM in the assay with HeLa; 48.8 µM with A549; 30.7 µM in the assay on L02.

For the compound `Cc1coc2c3ccc4c(c3c3[nH]c(-c5ccccc5C(F)(F)F)nc3c12)CCCC4(C)C`, the IC50 with MDA-MB-231 is 23.8 µM; in the assay on HepG2, 38.4 µM; in the assay with HeLa it was 61 µM; in the assay with A549, 25.6 µM; in the assay on L02, 93.9 µM.

For `COc1cccc2c1C(=O)c1c(O)c3c(c(O)c1C2=O)C[C@@](O)(C(=O)CO)C[C@@H]3O[C@H]1C[C@H](N)[C@H](O)[C@H](C)O1` [DOXORUBICIN], the IC50 was 8.53 µM in the assay with MDA-MB-231; 4.3 µM in the assay with HepG2; 8.66 µM in the assay on HeLa; 3.4 µM with A549; 3.6 µM in the assay with L02.

Regarding `COc1ccc(-c2nc3c([nH]2)c2c4c(ccc2c2occ(C)c32)C(C)(C)CCC4)cc1`, the IC50 with MDA-MB-231 was 21.1 µM; with HepG2, 13.9 µM; in the assay on HeLa, 62 µM; in the assay with A549 it was 35.3 µM; in the assay with L02, 84 µM.

With `Cc1coc2c3ccc4c(c3c3[nH]c(-c5cccc([N+](=O)[O-])c5)nc3c12)CCCC4(C)C`, the IC50 is 48.8 µM in the assay with MDA-MB-231; 33.9 µM with HepG2; over 300 µM with HeLa; 63.7 µM in the assay on A549; over 300 µM in the assay on L02.

For `Cc1coc2c3ccc4c(c3c3[nH]c(-c5ccc([N+](=O)[O-])cc5)nc3c12)CCCC4(C)C`, the IC50 was 30.7 µM in the assay with MDA-MB-231; 31 µM with HepG2; 157 µM with HeLa; 24.9 µM in the assay with A549; over 300 µM with L02.

Consider `COc1cccc(-c2nc3c([nH]2)c2c4c(ccc2c2occ(C)c32)C(C)(C)CCC4)c1`, for which the half-inhibitory concentration (IC50) in the assay with MDA-MB-231 is 52.3 µM; in the assay on HepG2, 28.4 µM; in the assay on HeLa, 67.8 µM; in the assay on A549, 40.1 µM; in the assay on L02 it was over 300 µM.

For the origin of these results see ChEMBL document CHEMBL4257580, “Tanshinone-IIA-Based Analogues of Imidazole Alkaloid Act as Potent Inhibitors To Block Breast Cancer Invasion and Metastasis in Vivo” (J Med Chem, 2018).
